One assay addresses Mu-type opioid receptor (Homo sapiens, UniProt P35372). Kind of assay: Displacement of [3H]DAMGO from human mu opioid receptor expressed in CHO cells. The assay is classed as cell-based. On the technique in general: In a radioligand displacement assay an active substance lowers the binding of a labelled ligand.
Assay [1] addresses Kappa-type opioid receptor (Homo sapiens, UniProt P41145). The assay is described as follows: Displacement of [3H]U69593 from human kappa opioid receptor expressed in CHO cells. Format: cell-based.
Assay [2] has as its target Delta-type opioid receptor (Homo sapiens, UniProt P41143). Kind of assay: Displacement of [3H]naltrindole from human delta opioid receptor expressed in CHO cells. Format: cell-based. An outline of the steps: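 CHO cells stably expressing a single human opioid receptor were grown in DMEM with 10% FBS and penicillin/streptomycin at 37 °C in 5% CO2. Their membranes were incubated with radioligand and 12 concentrations of test compound at 25 °C in 50 mM Tris-HCl, pH 7.5.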

For assay [3], the species on record is Homo sapiens. Kind of assay: Selectivity ratio of Ki for human kappa opioid receptor to Ki for human mu opioid receptor.
For assay [4], the species on record is Homo sapiens. The assay is described as follows: Selectivity ratio of Ki for human delta opioid receptor to Ki for human mu opioid receptor.

For 33 compounds, Ki and Ratio Ki results are on record in ChEMBL document CHEMBL1156775 (J Med Chem, 2010).

Some results are limits rather than exact numbers.

Sequence of Mu-type opioid receptor (P35372 whole entry): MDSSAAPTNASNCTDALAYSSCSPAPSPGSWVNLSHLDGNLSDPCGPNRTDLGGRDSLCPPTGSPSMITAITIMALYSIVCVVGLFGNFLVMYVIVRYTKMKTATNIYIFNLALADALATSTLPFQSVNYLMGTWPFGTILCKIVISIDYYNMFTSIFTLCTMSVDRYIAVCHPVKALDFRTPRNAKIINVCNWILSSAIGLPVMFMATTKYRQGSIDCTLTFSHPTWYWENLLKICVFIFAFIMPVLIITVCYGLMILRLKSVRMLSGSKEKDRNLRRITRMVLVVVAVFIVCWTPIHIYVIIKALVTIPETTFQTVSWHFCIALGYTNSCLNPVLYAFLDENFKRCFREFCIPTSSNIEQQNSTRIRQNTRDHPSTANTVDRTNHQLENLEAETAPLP
Sequence of Delta-type opioid receptor (P41143 whole entry): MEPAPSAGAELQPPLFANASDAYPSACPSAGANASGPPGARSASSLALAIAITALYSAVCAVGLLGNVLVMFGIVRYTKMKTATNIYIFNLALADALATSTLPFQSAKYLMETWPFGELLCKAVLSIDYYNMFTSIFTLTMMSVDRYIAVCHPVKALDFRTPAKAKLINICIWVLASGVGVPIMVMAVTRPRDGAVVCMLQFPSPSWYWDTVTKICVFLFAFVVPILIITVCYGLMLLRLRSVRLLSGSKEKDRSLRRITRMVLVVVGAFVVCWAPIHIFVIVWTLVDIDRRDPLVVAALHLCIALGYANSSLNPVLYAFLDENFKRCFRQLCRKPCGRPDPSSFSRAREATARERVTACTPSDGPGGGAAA
Sequence of Kappa-type opioid receptor (P41145 whole entry): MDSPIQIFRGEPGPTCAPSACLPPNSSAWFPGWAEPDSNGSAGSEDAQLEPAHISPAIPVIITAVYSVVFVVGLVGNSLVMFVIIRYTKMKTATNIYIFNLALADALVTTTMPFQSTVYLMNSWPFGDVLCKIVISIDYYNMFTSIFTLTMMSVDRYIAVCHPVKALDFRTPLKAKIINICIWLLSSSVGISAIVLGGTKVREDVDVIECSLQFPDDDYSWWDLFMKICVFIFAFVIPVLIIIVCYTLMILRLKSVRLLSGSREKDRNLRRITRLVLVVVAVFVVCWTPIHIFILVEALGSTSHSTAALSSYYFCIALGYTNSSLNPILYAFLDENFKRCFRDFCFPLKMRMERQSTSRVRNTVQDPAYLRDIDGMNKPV

For `Ic1ccc(CNc2ccc3c(c2)[C@@]24CCCC[C@H]2[C@@H](C3)N(CC2CC2)CC4)cc1`, the results for the Ki (on Mu-type opioid receptor; in assay [1]; in assay [2]) were 0.71 nM, 0.79 nM and 34 nM, respectively.
Take `OCCCCCCCCCCC(O)c1cc2c(cc1O)[C@@]13CCCC[C@H]1[C@@H](C2)N(CC1CCC1)CC3` (mixture of isomers): the Ratio Ki in the assay filed under Homo sapiens [3] turned out to be 1; in the assay filed under Homo sapiens [4], 23. Also, the Ki at Mu-type opioid receptor stood at 36 nM; in assay [1], 26 nM; in assay [2], 610 nM.
For `c1ccc(CNc2ccc3c(c2)[C@@]24CCCC[C@H]2[C@@H](C3)N(CC2CCC2)CC4)cc1`, in that order: 1.6, 76, 1.7 nM, 2.8 nM and 130 nM.
As for `COc1ccc(CNc2ccc3c(c2)[C@@]24CCCC[C@H]2[C@@H](C3)N(CC2CC2)CC4)cc1`, the Ratio Ki in the assay listed under Homo sapiens [3] worked out at 2; in the assay listed under Homo sapiens [4], 65. Moreover, the inhibition constant Ki was found to be 0.31 nM on Mu-type opioid receptor, 0.51 nM in assay [1] and 20 nM in assay [2].
Turning to `Oc1cc2c(cc1C(O)CCCCCCCCCCC(O)c1cc3c(cc1O)[C@@]14CCCC[C@H]1[C@@H](C3)N(CC1CCC1)CC4)C[C@@H]1[C@@H]3CCCC[C@]23CCN1CC1CCC1` (mixture of isomers), the figures for the Ratio Ki in the assay filed under Homo sapiens [3] and in the assay listed under Homo sapiens [4] were 1 and 24, respectively. The Ki at Mu-type opioid receptor was determined as 35 nM; in assay [1], 31 nM; in assay [2], 730 nM.
In the case of `O=C(Nc1ccc(I)cc1)Oc1ccc2c(c1)[C@@]13CCCC[C@H]1[C@@H](C2)N(CC1CCC1)CC3`, the Ratio Ki in the assay filed under Homo sapiens [3] is 1; in the assay listed under Homo sapiens [4], 68. The values for the Ki (on Mu-type opioid receptor; in assay [1]; in assay [2]) were 1.1 nM, 0.99 nM and 67 nM, respectively.
Taken in the same sequence, the figures for `O=C(Nc1ccccc1)Nc1ccc2c(c1)[C@@]13CCCC[C@H]1[C@@H](C2)N(CC1CC1)CC3` were 0.5, 4, 3.9 nM, 1.6 nM and 16 nM.
Turning to `Ic1ccc(CN(Cc2ccc(I)cc2)c2ccc3c(c2)[C@@]24CCCC[C@H]2[C@@H](C3)N(CC2CCC2)CC4)cc1`, the Ratio Ki in the assay filed under Homo sapiens [3] amounted to 1; in the assay filed under Homo sapiens [4], 60. Moreover, the inhibition constant (Ki) on Mu-type opioid receptor was 16 nM; in assay [1], 16 nM; in assay [2], 960 nM.
`OCc1cc2c(cc1O)[C@@]13CCCC[C@H]1[C@@H](C2)N(CC1CCC1)CC3`: in the assay listed under Homo sapiens [3], the Ratio Ki was 0.25. The Ki is 360 nM on Mu-type opioid receptor, 86 nM in assay [1] and above 10000 nM in assay [2].
As for `Oc1cc2c(cc1CNCCCCCCNCc1cc3c(cc1O)[C@@]14CCCC[C@H]1[C@@H](C3)N(CC1CCC1)CC4)C[C@@H]1[C@@H]3CCCC[C@]23CCN1CC1CCC1`, the Ratio Ki in the assay listed under Homo sapiens [3] is 0.5; in the assay listed under Homo sapiens [4] it was 12. Moreover, the Ki on Mu-type opioid receptor was found to be 76 nM; in assay [1], 37 nM; in assay [2], 850 nM.
On to `Oc1cc2c(cc1C(O)CCCCC(O)c1cc3c(cc1O)[C@@]14CCCC[C@H]1[C@@H](C3)N(CC1CCC1)CC4)C[C@@H]1[C@@H]3CCCC[C@]23CCN1CC1CCC1` (mixture of isomers), for which the values for the Ratio Ki in the assay listed under Homo sapiens [3] and in the assay listed under Homo sapiens [4] were 1 and 24, respectively. Also, the Ki stood at 74 nM at Mu-type opioid receptor, 67 nM in assay [1] and 1600 nM in assay [2].
Consider `c1ccc(CNc2ccc3c(c2)[C@@]24CCCC[C@H]2[C@@H](C3)N(CC2CC2)CC4)cc1`, for which the Ratio Ki in the assay listed under Homo sapiens [3] worked out at 1.4; in the assay listed under Homo sapiens [4] it was 112. Further, the Ki at Mu-type opioid receptor turned out to be 0.26 nM; in assay [1], 0.34 nM; in assay [2], 29 nM.
For `Oc1cc2c(cc1CNCCCCNCc1cc3c(cc1O)[C@@]14CCCC[C@H]1[C@@H](C3)N(CC1CCC1)CC4)C[C@@H]1[C@@H]3CCCC[C@]23CCN1CC1CCC1`, in that order: 0.7, 28, 6.8 nM, 4.9 nM and 190 nM.
Take `c1ccc(Nc2ccc3c(c2)[C@@]24CCCC[C@H]2[C@@H](C3)N(CC2CC2)CC4)cc1`: the values for the Ratio Ki in the assay listed under Homo sapiens [3] and in the assay filed under Homo sapiens [4] were 0.5 and 68, respectively. The values for the Ki (at Mu-type opioid receptor; in assay [1]; in assay [2]) were 0.08 nM, 0.047 nM and 5.4 nM, respectively.
Turning to `CCC(O)c1cc2c(cc1O)[C@@]13CCCC[C@H]1[C@@H](C2)N(CC1CCC1)CC3` (mixture of isomers), the Ratio Ki in the assay filed under Homo sapiens [3] came to 0.3. Also, the results for the Ki (at Mu-type opioid receptor; in assay [1]; in assay [2]) were 180 nM, 72 nM and above 10000 nM, respectively.
Consider `Oc1cc2c(cc1CNCCCCCCCCNCc1cc3c(cc1O)[C@@]14CCCC[C@H]1[C@@H](C3)N(CC1CCC1)CC4)C[C@@H]1[C@@H]3CCCC[C@]23CCN1CC1CCC1`, for which the Ratio Ki amounted to 2 in the assay listed under Homo sapiens [3] and 42 in the assay filed under Homo sapiens [4]. Further, the Ki is 24 nM at Mu-type opioid receptor, 40 nM in assay [1] and 1000 nM in assay [2].
Consider `CN1CC[C@]23CCCC[C@H]2[C@H]1Cc1cc(CNCc2ccccc2)c(O)cc13`, for which, in the assay filed under Homo sapiens [3], the Ratio Ki came out at 2. Further, the figures for the inhibitory constant (Ki) (on Mu-type opioid receptor; in assay [1]; in assay [2]) were 190 nM, 380 nM and above 10000 nM, respectively.
Taken in the same sequence, the figures for `NCc1cc2c(cc1O)[C@@]13CCCC[C@H]1[C@@H](C2)N(CC1CCC1)CC3` were 0.5, 290 nM, 140 nM and above 10000 nM.
For `COc1ccc(CN(Cc2ccc(OC)cc2)c2ccc3c(c2)[C@@]24CCCC[C@H]2[C@@H](C3)N(CC2CC2)CC4)cc1`, the Ratio Ki in the assay filed under Homo sapiens [3] was 2; in the assay filed under Homo sapiens [4], 48. Moreover, the inhibition constant (Ki) on Mu-type opioid receptor is 2.5 nM; in assay [1], 3.9 nM; in assay [2] it was 120 nM.
As for `O=C(CCCCC(=O)NCc1cc2c(cc1O)[C@@]13CCCC[C@H]1[C@@H](C2)N(CC1CCC1)CC3)NCc1cc2c(cc1O)[C@@]13CCCC[C@H]1[C@@H](C2)N(CC1CCC1)CC3`, the Ratio Ki was 1 in the assay listed under Homo sapiens [3] and 21 in the assay filed under Homo sapiens [4]. Besides, the Ki came to 36 nM on Mu-type opioid receptor and 30 nM in assay [1].
In the case of `CN1CC[C@]23CCCC[C@H]2[C@H]1Cc1ccc(OC(=O)Nc2ccc(I)cc2)cc13`, the Ratio Ki in the assay listed under Homo sapiens [3] is 15; in the assay filed under Homo sapiens [4], 4. Also, the inhibition constant Ki on Mu-type opioid receptor was determined as 0.34 nM; in assay [1], 5.2 nM; in assay [2], 160 nM.
For `CCCNCc1cc2c(cc1O)[C@@]13CCCC[C@H]1[C@@H](C2)N(CC1CCC1)CC3`, the Ratio Ki in the assay listed under Homo sapiens [3] is 1. Moreover, the results for the inhibition constant (Ki) (on Mu-type opioid receptor; in assay [1]; in assay [2]) were 330 nM, 350 nM and above 10000 nM, respectively.
With `CCCCC(O)c1cc2c(cc1O)[C@@]13CCCC[C@H]1[C@@H](C2)N(CC1CCC1)CC3` (mixture of isomers), the Ratio Ki in the assay listed under Homo sapiens [3] was 1; in the assay listed under Homo sapiens [4] it was 6. Besides, the results for the inhibition constant Ki (at Mu-type opioid receptor; in assay [1]; in assay [2]) were 17 nM, 13 nM and 72 nM, respectively.
With `c1ccc(Nc2ccc3c(c2)[C@@]24CCCC[C@H]2[C@@H](C3)N(CC2CCC2)CC4)cc1`, the Ratio Ki in the assay listed under Homo sapiens [3] worked out at 1; in the assay listed under Homo sapiens [4], 2. Moreover, the Ki at Mu-type opioid receptor was determined as 1.7 nM; in assay [1], 1.5 nM; in assay [2], 39 nM.
As to `O/N=C\c1cc2c(cc1O)[C@@]13CCCC[C@H]1[C@@H](C2)N(CC1CCC1)CC3`, the Ratio Ki came to 0.16 in the assay filed under Homo sapiens [3] and 47 in the assay filed under Homo sapiens [4].
For `CCN(CCCCCCN(CC)Cc1cc2c(cc1O)[C@@]13CCCC[C@H]1[C@@H](C2)N(CC1CCC1)CC3)Cc1cc2c(cc1O)[C@@]13CCCC[C@H]1[C@@H](C2)N(CC1CCC1)CC3`, the Ratio Ki in the assay listed under Homo sapiens [3] came to 1; in the assay filed under Homo sapiens [4], 13. Also, the inhibitory constant (Ki) at Mu-type opioid receptor was 64 nM; in assay [1] it was 54 nM; in assay [2] it was 710 nM.
In the case of `COc1ccc(Nc2ccc3c(c2)[C@@]24CCCC[C@H]2[C@@H](C3)N(CC2CCC2)CC4)cc1`, the results for the Ratio Ki in the assay filed under Homo sapiens [3] and in the assay listed under Homo sapiens [4] were 1 and 3, respectively. Further, the inhibitory constant (Ki) on Mu-type opioid receptor worked out at 0.61 nM; in assay [1], 0.59 nM; in assay [2], 19 nM.
Taken in the same sequence, the figures for `O=C(Nc1ccc(I)cc1)Nc1ccc2c(c1)[C@@]13CCCC[C@H]1[C@@H](C2)N(CC1CCC1)CC3` were 0.5, 4, 24 nM, 28 nM and 250 nM.
For `CN1CC[C@]23CCCC[C@H]2[C@H]1Cc1ccc(NC(=O)Nc2ccc(I)cc2)cc13`, in that order: 16, 18, 17 nM, 280 nM and 300 nM.
For `Ic1ccc(CNc2ccc3c(c2)[C@@]24CCCC[C@H]2[C@@H](C3)N(CC2CCC2)CC4)cc1`, in that order: 1.1, 35, 5.4 nM, 5.8 nM and 190 nM.
For the compound `CN1CC[C@]23CCCC[C@H]2[C@H]1Cc1cc2c(cc13)OCN(Cc1ccccc1)C2`, in the assay listed under Homo sapiens [3], the Ratio Ki was 3. Moreover, the Ki at Mu-type opioid receptor is 110 nM; in assay [1], 310 nM; in assay [2] it was above 10000 nM.
In the case of `COc1ccc(Nc2ccc3c(c2)[C@@]24CCCC[C@H]2[C@@H](C3)N(CC2CC2)CC4)cc1`, the Ratio Ki in the assay filed under Homo sapiens [3] came out at 1; in the assay filed under Homo sapiens [4], 65. Besides, the Ki at Mu-type opioid receptor was 0.026 nM; in assay [1], 0.03 nM; in assay [2] it was 1.7 nM.
Regarding `O=C(Nc1ccc(I)cc1)Oc1ccc2c(c1)[C@@]13CCCC[C@H]1[C@@H](C2)N(CC1CC1)CC3`, the Ratio Ki is 1 in the assay filed under Homo sapiens [3] and 24 in the assay listed under Homo sapiens [4]. The values for the Ki (at Mu-type opioid receptor; in assay [1]; in assay [2]) were 0.58 nM, 0.6 nM and 14.6 nM, respectively.

The Ki is the equilibrium dissociation constant of an inhibitor or competing ligand from its target. Higher therefore signals lower affinity.
